According to article PMC5477668 (Journal of medicinal chemistry, 2017):

Assays:
[1] = molecular target: T1, PAD2 (Homo sapiens, UniProt Q9Y2J8); experiment: Target engagement assay with HEK293T/PAD2 cells; type: cell-based
[2] = tested on: PAD1; experiment: PAD1 inactivation kinetics; type: biochemical
How it was run: (§1)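 Purified PAD enzyme (2.0 μM) was preincubated at 37 °C with various inactivator concentrations in 50 mM HEPES pH 7.6, 10 mM CaCl2 and 2 mM DTT. Aliquots taken over time were added to the same buffer containing 10 mM BAEE, run for 15 min, then quenched in liquid nitrogen. Citrulline was measured by COLDER. k_obs came from exponential decay fits, and k_inact and K_I from saturation fits. At least duplicate.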

[3] = molecular target: T1, PAD2; experiment: PAD2 inactivation kinetics; type: biochemical; conditions: for PAD2 potency: as compared to BB-F-amidine (4a) and BB-Cl-amidine (4b); for fold increase in PAD2 potency and selectivity: relative to Cl-amidine; for fold more potent PAD2 inhibitor in vitro: than BB-Cl-amidine (4b); for PAD2-selectivity: up to, other isozyme not named; for fold decrease in PAD2 potency: compared to 30a
How it was run: as §1

[4] = tested on: PAD4; experiment: PAD4 inactivation kinetics; type: biochemical
How it was run: as §1

[5] = tested on: HEK293T/PAD2 cells; experiment: Cellular uptake assay; type: in vitro ADME, human
How it was run: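 HEK293T/PAD2 cells in HBS with 2 mM CaCl2 were treated with 0.5 μM ionomycin and test compound at 25 μM, as in the target engagement protocol. Cells were scraped, washed 4× with HBS, extracted in acetonitrile by sonication for 1 h at 0 °C, then cleared, filtered and analysed by LCMS. Analyte peak area was compared with the peak area of 25 μM compound injected directly.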

[6] = tested on: HEK293T cells; experiment: Cytotoxicity study; type: cell-based, human; conditions: than BB-Cl-amidine (4b)
How it was run: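 Human HEK293T cells were plated at 2.5 × 10⁶ cells/well. Next day they were exposed for 24 h to DMSO, Triton X-100, or a range of test-compound concentrations. Viability was read by XTT absorbance at 475 nm. EC50 came from an eight-point dose-response fit with range, slope factor and background terms.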

[7] = as compared to BB-F-amidine (4a)
[8] = as compared to BB-Cl-amidine (4b)

T1 sequence (Q9Y2J8 whole entry): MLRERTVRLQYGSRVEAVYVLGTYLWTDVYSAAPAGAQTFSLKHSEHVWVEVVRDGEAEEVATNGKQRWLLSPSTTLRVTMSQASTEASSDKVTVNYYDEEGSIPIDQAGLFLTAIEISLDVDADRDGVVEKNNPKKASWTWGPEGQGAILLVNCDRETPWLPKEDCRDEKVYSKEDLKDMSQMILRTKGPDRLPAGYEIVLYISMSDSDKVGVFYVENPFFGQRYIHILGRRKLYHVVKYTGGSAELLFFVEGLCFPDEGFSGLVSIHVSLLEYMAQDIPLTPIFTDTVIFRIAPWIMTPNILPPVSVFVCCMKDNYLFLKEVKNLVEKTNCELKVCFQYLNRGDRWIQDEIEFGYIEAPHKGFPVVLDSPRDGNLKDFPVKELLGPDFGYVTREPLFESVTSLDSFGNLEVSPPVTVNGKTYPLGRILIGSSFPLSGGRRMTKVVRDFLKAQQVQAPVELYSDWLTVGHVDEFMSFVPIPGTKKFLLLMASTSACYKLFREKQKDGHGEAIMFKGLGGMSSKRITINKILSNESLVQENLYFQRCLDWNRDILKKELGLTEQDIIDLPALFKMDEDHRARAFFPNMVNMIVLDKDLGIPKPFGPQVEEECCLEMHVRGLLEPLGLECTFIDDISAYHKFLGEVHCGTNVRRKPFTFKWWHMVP

N=C(CF)NCCC[C@H](NC(=O)c1ccc(-c2ccccc2)cc1)c1nc2ccccc2[nH]1 [4a]
fold less potent in the target engagement assay ([1]; than BB-Cl-amidine (4b)): ~ 3 fold

N=C(CF)NCCC[C@H](NC(=O)c1ccccc1C(=O)O)c1nc2ccccc2[nH]1 [9a]
fold increase in PAD1 inhibition [2, 7]: 18 fold | PAD2 potency [3]: relatively unaffected | fold increase in PAD4 inhibition [4, 7]: 6.5 fold

N=C(CCl)NCCC[C@H](NC(=O)c1ccccc1C(=O)O)c1nc2ccccc2[nH]1 [9b]
fold increase in PAD1 inhibition [2, 8]: 1.8 fold | PAD2 potency [3]: relatively unaffected | fold increase in PAD4 inhibition [4, 8]: 2.3 fold

CCn1c([C@H](CCCNC(=N)CF)NC(=O)c2ccccc2C(=O)O)nc2ccccc21 [11a]
fold increase in PAD2 inhibition [3, 7]: 26 fold

N=C(CF)NCCC[C@H](NC(=O)c1cccc2c1C(=O)NC2)c1nc2ccccc2[nH]1 [14a]
fold increase in PAD2 inhibition ([3]; as compared to 9a): ~ 7 fold | fold increase in PAD2 inhibition [3, 7]: ~ 9 fold | fold increase in PAD4 inhibition ([4]; as compared to 9a): ~ 1.4 fold

CCn1c([C@H](CCCNC(=N)CF)NC(=O)c2cccc3c2C(=O)NC3)nc2ccccc21 [16a]
fold increase in PAD2 inhibition ([3]; as compared to 9a): ~ 41 fold | fold increase in PAD2 inhibition [3, 7]: ~ 51 fold | occupancy of PAD2 ([1]; at 25 μM, HEK293T/PAD2 cells): roughly half as potent

COc1cccc2c1nc([C@H](CCCNC(=N)CF)NC(=O)c1cccc3c1C(=O)NC3)n2C [30a]
fold increase in PAD2 potency and selectivity [3]: > 100 fold | fold more potent PAD2 inhibitor in vitro [3]: 12–50 fold | PAD2-selectivity [3]: up to 106 fold | fold more compound able to enter HEK293T cells ([5]; than 41a): 6 fold | fold less cytotoxic [6]: > 30 fold

CCn1c([C@H](CCCNC(=N)CF)NC(=O)c2cccc3c2C(=O)NC3)nc2c(OC)cccc21 [31a]
fold decrease in PAD2 potency [3]: 4 fold | fold more potent PAD2 inhibitor in vitro [3]: 12–50 fold | fold less cytotoxic [6]: > 30 fold

CCOc1cccc2c1nc([C@H](CCCNC(=N)CF)NC(=O)c1cccc3c1C(=O)NC3)n2C [32a]
fold decrease in PAD2 potency [3]: ~ 2 fold | fold more potent PAD2 inhibitor in vitro [3]: 12–50 fold | fold less cytotoxic [6]: > 30 fold

CCOc1cccc2c1nc([C@H](CCCNC(=N)CCl)NC(=O)c1cccc3c1C(=O)NC3)n2C [32b]
fold decrease in PAD2 potency [3]: ~ 2 fold

COc1ccc2c(c1)nc([C@H](CCCNC(=N)CF)NC(=O)c1cccc3c1C(=O)NC3)n2C [37a]
fold more potent PAD2 inhibitor in vitro [3]: 12–50 fold | fold less cytotoxic [6]: > 30 fold

CCN1Cc2cccc(C(=O)N[C@@H](CCCNC(=N)CF)c3nc4c(OC)cccc4n3C)c2C1=O [41a]
fold increase in PAD2 inhibition [3, 7]: > 300 fold | fold increase in PAD2 potency and selectivity [3]: > 100 fold | PAD2-selectivity [3]: up to 106 fold | fold less compound internalized by the cell ([5]; than unsubstituted lactams 30a, 31a, 32a, and 37a, mass spectrometry): ~ 6 fold

COc1cccc2c1nc([C@H](CCCNC(=N)CF)NC(=O)c1cccc3c1C(=O)N(C)C3)n2C [49a]
fold increase in PAD2 potency and selectivity [3]: > 100 fold | PAD2-selectivity [3]: up to 106 fold
